# Data published in PMC7134359 (Nature, 2020).
# Several values for one entry are separate records, joined by “and”; a condition that tells them apart may be missing. Equal entries are not always repeated. Where two headings read alike, the source gives them in different places.
# What was measured:
# mMT1 [1] = molecular target: T1, mMT1 (Mus musculus, UniProt Q61184); experiment: 2-[125I]-iodomelatonin competition binding, CHO cell membranes; details: read-out: KD mMT1
# hMT1 = hMT1 (Homo sapiens, UniProt P48039); experiment: GloSensor cAMP assay; format: cell-based; details: for hMT1 Schild slope: Schild analysis, antagonism of melatonin, cAMP
# hMT2 = molecular target: T2, hMT2 (Homo sapiens, UniProt P49286); experiment: cell-based; format: cell-based; details: for hMT2 Schild slope: Schild analysis, antagonism of melatonin
# T2 sequence (P49286 1-362): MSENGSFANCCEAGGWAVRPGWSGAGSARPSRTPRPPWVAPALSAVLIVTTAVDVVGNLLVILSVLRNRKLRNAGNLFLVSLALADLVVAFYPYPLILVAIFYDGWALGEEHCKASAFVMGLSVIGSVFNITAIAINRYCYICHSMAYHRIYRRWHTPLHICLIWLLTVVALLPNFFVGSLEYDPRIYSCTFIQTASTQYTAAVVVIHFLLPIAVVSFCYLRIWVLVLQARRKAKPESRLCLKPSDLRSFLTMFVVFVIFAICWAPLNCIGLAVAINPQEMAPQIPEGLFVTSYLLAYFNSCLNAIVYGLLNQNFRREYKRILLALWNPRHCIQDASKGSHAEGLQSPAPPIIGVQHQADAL
# [2] = Plasma pharmacokinetics and brain distribution; format: in vivo; details: male, C57BL/6, mouse, iv, 2 mg/kg; for Kp at 30 min: brain and plasma; for AUC / Cmax / Vd / clearance / half-life: plasma
# In short: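 Male C57BL/6 mice (nine) got a single 2 mg/kg IV dose in 5% N-methyl pyrrolidone, 5% Solutol HS-15, 90% saline. Retro-orbital blood (~60 μL, three mice per time point, light isoflurane) was taken at 0.08–24 hr and plasma stored at -70°C. Brains were collected at 0.5, 4 and 24 hr and homogenized in ice-cold PBS pH 7.4 at three times brain weight.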
# mMT1 [3] = molecular target: T1, mMT1; experiment: GloSensor cAMP assay; format: cell-based; details: for Emax: HEK293, read-out: mMT1 Emax
# In short: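 HEK293T cells in DMEM with 10% dialyzed FBS were co-transfected with a mouse MT1 or MT2 (de-Tango-ized) construct plus GloSensor DNA (8 μg each). Next day, cells were seeded at 20,000/well in DMEM with 1% dialyzed FBS for 24 h, then switched to HBSS, 20 mM HEPES pH 7.4, 0.1% BSA. Inhibition of isoproterenol-stimulated cAMP was read by luminescence.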
# [4] = system: C3H/HeN mice (WT, MT1KO, MT2KO); experiment: Phase shift of circadian running wheel activity onset in constant dark; format: in vivo; details: CT 10; 0.9 μg/mouse (about 0.03 mg/Kg)
# [5] = system: C3H/HeN mice (WT, MT1KO, MT2KO); experiment: Re-entrainment; format: in vivo, mouse
# [6] = system: C3H/HeN mice (WT, MT1KO, MT2KO); details: cited from earlier work
# [7] = hMT1 pEC50, inhibition of isoproterenol-stimulated cAMP, HEK cells, agonist
# [8] = hMT2 pEC50, inhibition of isoproterenol-stimulated cAMP, HEK cells, agonist
# [9] = hMT1 pEC50 (Inverse), inverse agonist, isoproterenol-stimulated cAMP, HEK cells
# [10] = pEC50 MT1 (IA), inverse agonist, as summarised in PK table
# [11] = hMT2 pEC50 (Inverse), inverse agonist, isoproterenol-stimulated cAMP, HEK cells
# [12] = MT2 activity, none detectable up to, cAMP assay
# hMT1, sequence (P48039 whole entry): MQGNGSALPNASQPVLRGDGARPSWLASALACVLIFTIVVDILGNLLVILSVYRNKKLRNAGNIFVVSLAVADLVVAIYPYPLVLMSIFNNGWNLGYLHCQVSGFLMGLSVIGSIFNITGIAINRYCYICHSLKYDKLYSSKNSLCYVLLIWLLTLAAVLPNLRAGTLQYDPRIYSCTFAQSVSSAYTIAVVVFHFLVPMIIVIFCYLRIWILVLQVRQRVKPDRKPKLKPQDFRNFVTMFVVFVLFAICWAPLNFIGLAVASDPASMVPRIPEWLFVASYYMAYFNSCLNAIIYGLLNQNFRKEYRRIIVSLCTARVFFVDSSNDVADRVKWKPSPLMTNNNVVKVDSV
# T1 sequence (Q61184 whole entry): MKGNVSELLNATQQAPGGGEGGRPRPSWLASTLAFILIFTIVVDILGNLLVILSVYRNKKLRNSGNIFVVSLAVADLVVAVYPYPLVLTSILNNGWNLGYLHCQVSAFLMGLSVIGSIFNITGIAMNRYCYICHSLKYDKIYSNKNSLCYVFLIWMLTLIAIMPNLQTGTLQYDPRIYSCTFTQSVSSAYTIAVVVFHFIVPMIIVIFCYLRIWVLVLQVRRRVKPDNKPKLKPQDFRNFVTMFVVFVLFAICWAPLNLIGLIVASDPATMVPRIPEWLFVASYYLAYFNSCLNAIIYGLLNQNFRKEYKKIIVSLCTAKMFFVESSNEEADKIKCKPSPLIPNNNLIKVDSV
smiles,measurement,setting,value
"COc1ccc2[nH]c(I)c(CCNC(C)=O)c2c1 [2-[^125I]-iodomelatonin, 2-[^125I]-Iodomelatonin]",Kd,mMT1 [1]; GTP buffer,0.201 nM
same,Kd,mMT1 [1]; control buffer,0.087 nM
Cc1nc(-c2cccc(NCc3ccccc3Cl)c2)n[nH]1 [ZINC37781618],EC50,"hMT1; hMT1 pEC50 (inactive analog), tested at concentrations up to 30μM",> 31600 nM
same,EC50,"hMT2; hMT2 pEC50 (inactive analog), tested at concentrations up to 30μM",> 31600 nM
COc1ccc(Br)c(CNc2cccnc2)c1 [ZINC128734226],Kp at 30 min,[2],1.58
same,AUC,[2],282 ng·h/mL
same,Cmax,[2],1920 ng/mL
same,Vd,[2],1.11 L/kg
same,clearance,[2],118 mL/min/kg
same,half-life,[2],17.4 min
same,EC50,hMT1; [7],158 nM
same,EC50,hMT2; [8],6.31 nM
COc1ccc(CN(C(=O)c2ccccc2F)c2ccncc2)cc1 [ZINC151192780],selectivity for MT2 over MT1,hMT2; cAMP,89 fold
COc1ccc(CN(C(=O)[C@H]2C[C@@H]2C)c2ccncc2)cc1 [ZINC151209032],Emax,"hMT1; HEK293, read-out: hMT1 % Emax",88%
same,EC50,hMT1; [7],2000 nM
same,melatonin receptor type selectivity (grouping),"hMT1; hMT1 versus hMT2, cAMP assays",MT1-selective
CC(C)c1ccc(CNc2cccc(-c3nnc[nH]3)c2)cc1 [ZINC157673384],Kp at 30 min,[2],1.43
same,AUC,[2],564 ng·h/mL
same,Cmax,[2],1300 ng/mL
same,Vd,[2],1.38 L/kg
same,clearance,[2],58.5 mL/min/kg
same,half-life,[2],19.2 min
same,Kb,hMT1,12.6 nM
same,Emax,"hMT1; HEK293, read-out: hMT1 % Emax (Inverse)",47%
same,Emax,"hMT1; HEK293, read-out: hMT1 Emax",-47 ± 12%
same,hMT1 Schild slope,hMT1,0.80 ± 0.04
same,EC50,hMT1; [9],20.9 nM
same,EC50,hMT1; [10],20 nM
same,EC50,mMT1 [3],100 nM
same,Emax,mMT1 [3],-49 ± 3%
same,Kb,hMT2,200 nM
same,Emax,"hMT2; HEK293, read-out: hMT2 % Emax (Inverse)",153%
same,Emax,"hMT2; HEK293, read-out: hMT2 Emax",-153 ± 14%
same,hMT2 Schild slope,hMT2; cAMP,1.0 ± 0.1
same,EC50,hMT2; [11],661 nM
same,EC50,"hMT2; pEC50 MT2 (IA), inverse agonist, as summarised in PK table",631 nM
COC(=O)c1ccc(CSc2nnc(C3CC3)[nH]2)s1 [ZINC159050207],Emax,"hMT1; HEK293, read-out: hMT1 % Emax",99%
same,EC50,hMT1; [7],1 nM
same,Emax,"hMT2; HEK293, read-out: hMT2 % Emax",83%
same,EC50,hMT2; [8],2 nM
COc1cccc2c1CCN(C(=O)c1ccc(F)nc1)C2 [ZINC182731037],EC50,hMT2; [12],> 30000 nM
CN(Cc1ccncc1)c1ccnc(Cl)c1 [ZINC223593565],Emax,"hMT1; HEK293, read-out: hMT1 % Emax",86%
same,EC50,hMT1; [7],398 nM
same,Emax,"hMT2; HEK293, read-out: hMT2 % Emax",58%
same,EC50,hMT2; [8],355 nM
COc1ccc(CN(C)C(=O)c2cccc(OC(F)F)c2)cc1O [ZINC353044322],EC50,hMT2; [12],> 30000 nM
COc1ccc(CN(C(=O)c2scc(C)c2Cl)c2ccncc2)cc1 [ZINC485552623],EC50,hMT1; [7],> 10000 nM
Clc1ccc(CNc2cccc(-c3nnc[nH]3)c2)c(Br)c1 [ZINC555417447],Kp at 30 min,[2],3.03
same,AUC,[2],494 ng·h/mL
same,Cmax,[2],1950 ng/mL
same,Vd,[2],1.11 L/kg
same,clearance,[2],67.1 mL/min/kg
same,half-life,[2],16.2 min
same,hMT1 Schild slope,hMT1,0.98 ± 0.03
same,EC50,hMT1; [9],40.7 nM and 39.8 nM
same,EC50,hMT1; [10],39.8 nM
same,EC50,mMT1 [3],63.1 nM
same,Emax,mMT1 [3],-56 ± 5%
same,advance of the onset of activity,[4],approximately 1 hour
same,hMT2 Schild slope,hMT2; cAMP,1.3 ± 0.4
same,EC50,hMT2; [11],2000 nM
Cc1cc(=O)n2ccn(CCc3ccc4c(c3)OC(F)(F)O4)c2n1 [ZINC664088238],EC50,hMT1; [7],> 10000 nM
CC(=O)NCCc1c(Cc2ccccc2)[nH]c2ccccc12 [luzindole],effect on re-entrainment,[5]; 300 μg/mouse,decelerates re-entrainment
COc1ccc2[nH]cc(CCNC(C)=O)c2c1 [melatonin],effect on re-entrainment,[5]; 30 μg/mouse,accelerates re-entrainment
same,ED50 (phase advance),[6],0.72 μg/mouse
